Measured values as given in paper PMC5598522 (Toxicology Reports, 2014).
Marks after values point to notes of the source that are not given here.

Tests used:
Plasma exposure = format: in vivo, rat; details: carcinogenicity bioassay, Ticagrelor 180 mg/kg/day
Wistar rats = experiment: Tumor findings in rat 2-year carcinogenicity bioassay; format: in vivo; details: female rats, 2 years
Method in brief: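 Wistar Han rats, 50 per sex per group (100 control females), started at seven weeks old and gavaged daily for 2 years at 0, 20, 60 or 180 mg/kg/day (females) in 1% carboxymethylcellulose/0.1% polysorbate 80. Full tissue list was paraffin-embedded, H&E-stained, examined microscopically and peer reviewed. Histology analysed by two-tailed Fisher's exact test; tumours by multiple testing at 5% significance.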

[1] = test system: Alderly Park (Wistar derived) rats; experiment: Rat micronucleus in vivo assay; details: 2000 mg/kg
Method in brief: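 Genotoxicity screens. Ames: Salmonella strains exposed to 3–3000 μg/plate with and without metabolic activation; read-out was reverse-mutation frequency. Mouse lymphoma: L5178Y/TK+ cells treated for 4 h with S9 (15.7–41.8 μg/mL), for 4 h without S9 (5.23–15.7 μg/mL), and for 24 h without S9; read-out was clone number. Micronucleus: male and female Alderly Park rats given 2000 mg/kg; micronuclei scored 24 or 48 h post-dose.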

[2] = Exposure in rat micronucleus in vivo assay; details: Alderly Park (Wistar derived), 2000 mg/kg
[3] = biological target: human dopamine transporter (Homo sapiens, UniProt Q01959); experiment: Dopamine transporter radioligand binding
Method in brief: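 Radioligand displacement of RTI-55 from human dopamine transporter expressed in recombinant CHO-K1 cells. Screened first at 10 μM as percent inhibition of specific binding. Then tested at 10 ascending concentrations in half-log steps. IC50 and Hill coefficient from non-linear least-squares regression; Ki by Cheng–Prusoff; four repeats. IC50 then compared with free systemic Cmax.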

[4] = test system: estradiol-induced prolactin release; experiment: Ovariectomized rat estradiol-induced prolactin release; format: in vivo; details: ovariectomized female rats, 180 mg/kg/day
Method in brief: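 Female Han Wistar rats (350–375 g) were ovariectomized and given jugular and femoral vein catheters, then recovered 7–14 days. Test compound (180 mg/kg/day) or vehicle (1% sodium CMC in 0.1% polysorbate 80) was given orally for 4 days (n = 10/group). On Day 4, estradiol (2 μg/rat) was given IV 1 h post-dose. Remote femoral blood was sampled to 5 h. Plasma prolactin was measured by ELISA. Baseline-subtracted AUC was log-transformed and compared by t-test.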

platelet aggregation = details: humans, 100 mg b.i.d., at 4, 12 and 24 h; cited from earlier work

human dopamine transporter, sequence (Q01959 whole entry): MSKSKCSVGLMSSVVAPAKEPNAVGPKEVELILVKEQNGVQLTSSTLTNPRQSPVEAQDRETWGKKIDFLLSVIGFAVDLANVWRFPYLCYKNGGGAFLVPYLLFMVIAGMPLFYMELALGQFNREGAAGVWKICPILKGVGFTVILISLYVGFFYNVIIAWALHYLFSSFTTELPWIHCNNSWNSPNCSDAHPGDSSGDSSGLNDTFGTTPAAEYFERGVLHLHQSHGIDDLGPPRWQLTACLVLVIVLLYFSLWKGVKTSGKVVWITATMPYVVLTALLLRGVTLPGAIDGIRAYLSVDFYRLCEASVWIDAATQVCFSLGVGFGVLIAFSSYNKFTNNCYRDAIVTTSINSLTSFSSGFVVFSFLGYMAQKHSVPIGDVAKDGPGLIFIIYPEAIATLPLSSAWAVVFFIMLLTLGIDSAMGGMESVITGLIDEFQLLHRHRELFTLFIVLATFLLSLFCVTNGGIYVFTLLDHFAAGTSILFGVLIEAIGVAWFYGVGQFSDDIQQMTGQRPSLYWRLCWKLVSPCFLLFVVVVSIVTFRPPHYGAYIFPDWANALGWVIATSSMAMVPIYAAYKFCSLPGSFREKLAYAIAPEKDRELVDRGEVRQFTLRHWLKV

CCCSc1nc(N[C@@H]2C[C@H]2c2ccc(F)c(F)c2)c2nnn([C@@H]3C[C@H](OCCO)[C@@H](O)[C@H]3O)c2n1 [Ticagrelor]
Plasma exposure (mean ± SD) (Plasma exposure; Day 1, 5 h post dose): 35.9 ± 17.9 µM
Plasma exposure (mean ± SD) (Plasma exposure; Week 26, 5 h post dose): 37.9 ± 10.5 µM
Mammary fibroadenoma incidence (Wistar rats; 20 mg/kg/day): 22 percentage
Pituitary hyperplasia and adenoma incidence (Wistar rats; 20 mg/kg/day): 64 percentage
Uterine adenocarcinoma incidence (Wistar rats; 20 mg/kg/day): 10 percentage
Uterine adenosquamous carcinoma incidence (Wistar rats; 20 mg/kg/day): 0 percentage
Uterine squamous cell carcinoma incidence (Wistar rats; 20 mg/kg/day): 0 percentage
Mammary fibroadenoma incidence (Wistar rats; 60 mg/kg/day): 16 percentage
Pituitary anterior lobe adenoma in decedent rats (Wistar rats; 60 mg/kg/day): 53 percentage
Pituitary hyperplasia and adenoma incidence (Wistar rats; 60 mg/kg/day): 73 percentage
Uterine adenocarcinoma incidence (Wistar rats; 60 mg/kg/day): 12 percentage
Uterine adenosquamous carcinoma incidence (Wistar rats; 60 mg/kg/day): 2 percentage
Uterine squamous cell carcinoma incidence (Wistar rats; 60 mg/kg/day): 0 percentage
Mammary fibroadenoma incidence (Wistar rats; 180 mg/kg/day): 2 ^* percentage
Pituitary anterior lobe adenoma in decedent rats (Wistar rats; 180 mg/kg/day): 35 ^* percentage
Pituitary hyperplasia and adenoma incidence (Wistar rats; 180 mg/kg/day): 50 ^* percentage
Uterine adenocarcinoma incidence (Wistar rats; 180 mg/kg/day): 42 ^*** percentage
Uterine adenosquamous carcinoma incidence (Wistar rats; 180 mg/kg/day): 4 percentage
Uterine squamous cell carcinoma incidence (Wistar rats; 180 mg/kg/day): 2 percentage
Rat micronucleus in vivo: Conclusion [1]: Negative
Rat micronucleus in vivo: Results ([1]; M&F, 24 or 48 h post-dose): No increased frequency of micronuclei at 24 or 48 h post-dose
AUC ([2]; female): 1140 to 1360 µg·h/mL
Cmax ([2]; female): 45000 to 53000 ng/mL
AUC ([2]; male): 794 to 1240 µg·h/mL
Inhibition of the dopamine transporter at free systemic Cmax levels ([3]; at human free systemic Cmax): minimal inhibition
Inhibition of the dopamine transporter at free systemic Cmax levels ([3]; at rat free systemic Cmax): > 50%
Effect on estradiol-induced prolactin release [4]: all but completely blocked the estradiol-induced prolactin release
Inhibition of platelet aggregation (platelet aggregation): greater than 90%
